Results of several laboratories.
Compare with care: the assays were run in different laboratories.
Target: STE20/SPS1-related proline-alanine-rich protein kinase (STK39, Homo sapiens, UniProt Q9UEW8)

CC(C)(C)c1nc2c(s1)c1nc(N)ncc1c1ccc(NS(=O)(=O)c3c(F)cccc3F)c(F)c12 — remaining activity (enzyme activity, inhibitor, radiometric; 1 µM): 92%
Cc1c(NC(=O)c2cc(C(N)=O)nc3cc(F)ccc23)c(C(F)(F)F)nn1Cc1ccc(C(C)(C)C)cc1 — remaining binding (cell-free assay, competition with immobilised ligand; 1 µM): 100%
Cc1ccc(NC(=O)c2ccc(CN3CCN(C)CC3)cc2)cc1Nc1nc(-c2cccnc2)cs1 — remaining signal (cell-free assay; 0.5 µM): 94%
Cn1cnc(Br)c1C1=CN(c2ncnc3[nH]cnc23)CCS1 — inhibition (enzyme activity, inhibitor, radiometric; 50 nM): 65.5%
CC(C)(O)[C@H]1CC[C@H](Nc2ccc3ncc(-c4cccc(C(F)(F)F)c4)n3n2)CC1 — remaining activity (enzyme activity, inhibitor; 1 µM): 112%
Cc1cc(-n2nc(Cc3cc(F)cc(C(F)(F)F)c3)nc2C)ccc1C(N)=O — remaining binding (cell-free assay, competition with immobilised ligand; 1 µM): 100%
O=C1Nc2ccc(Cl)cc2C1=Cc1cc(Cl)c(O)c(Cl)c1 — remaining signal (cell-free assay; 0.5 µM): 97%
CNC(=O)Nc1ccc2c(c1)[C@@]1(CC2)OC(=O)N(CC(=O)N(Cc2ccc(F)cc2)[C@@H](C)C(F)(F)F)C1=O — remaining binding (cell-free assay, competition with immobilised ligand; 1 µM): 100%
COc1cc2c(N3CCN(C(=O)Nc4ccc(OC(C)C)cc4)CC3)ncnc2cc1OCCCN1CCCCC1 — remaining signal (cell-free assay; 0.5 µM): 93.2%
Nc1ncnc2occ(-c3ccc(NC(=O)Nc4cc(C(F)(F)F)ccc4F)cc3)c12 — remaining signal (cell-free assay, inhibitor; 20 µM): 19%
O=C(Nc1ccc(Oc2ccc(F)cc2)cc1)N1CCc2ncccc2[C@H]1c1ccc(F)cc1 — remaining binding (cell-free assay, competition with immobilised ligand; 1 µM): 82%
Cc1sc(C(=O)NC2COC2)cc1-n1cc(NC(=O)Nc2c(F)cccc2Cl)cn1 — remaining activity (enzyme activity, inhibitor; 10 µM): 64.5%
